Laboratory results reported in article PMC4514009 (Journal of Radioanalytical and Nuclear Chemistry, 2010).

Test system: NMDAR
Assay: Autoradiography of NMDAR in vitro by storage phosphor imaging
Format: binding, Sprague–Dawley (SD) rat
Conditions: EB 0.3 mg pretreatment of slides
Procedure, shortened: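 Sagittal brain sections from one healthy Sprague–Dawley rat (290 g) were fixed and air-dried, then shaken 30 min at room temperature in 50 mM Tris–HCl (pH 7.4) with 120 mM NaCl. EB 0.3 mg (60 μL) or saline was applied to the slides, which were preincubated 30 min at room temperature, then incubated with the radiotracer. They were washed three times for 30 min in ice-cold Tris–HCl and exposed 30 min to a phosphor screen. DLU mm−2 were read by ROI, and hippocampus/thalamus ratios were taken per section.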

In the case of O=c1c2ccccc2[se]n1-c1ccccc1 [EB, Ebselen], the “effect on accumulation of ^99mTc-PQQ in hippocampus and cortex” value is reported as “can be inhibited”.
